Measurements collected from several papers.
Protocols differ between the studies behind these lines.
Target: Dual specificity tyrosine-phosphorylation-regulated kinase 2 (DYRK2, Homo sapiens, UniProt Q92630)
Residues used in one study (Q92630 1-601): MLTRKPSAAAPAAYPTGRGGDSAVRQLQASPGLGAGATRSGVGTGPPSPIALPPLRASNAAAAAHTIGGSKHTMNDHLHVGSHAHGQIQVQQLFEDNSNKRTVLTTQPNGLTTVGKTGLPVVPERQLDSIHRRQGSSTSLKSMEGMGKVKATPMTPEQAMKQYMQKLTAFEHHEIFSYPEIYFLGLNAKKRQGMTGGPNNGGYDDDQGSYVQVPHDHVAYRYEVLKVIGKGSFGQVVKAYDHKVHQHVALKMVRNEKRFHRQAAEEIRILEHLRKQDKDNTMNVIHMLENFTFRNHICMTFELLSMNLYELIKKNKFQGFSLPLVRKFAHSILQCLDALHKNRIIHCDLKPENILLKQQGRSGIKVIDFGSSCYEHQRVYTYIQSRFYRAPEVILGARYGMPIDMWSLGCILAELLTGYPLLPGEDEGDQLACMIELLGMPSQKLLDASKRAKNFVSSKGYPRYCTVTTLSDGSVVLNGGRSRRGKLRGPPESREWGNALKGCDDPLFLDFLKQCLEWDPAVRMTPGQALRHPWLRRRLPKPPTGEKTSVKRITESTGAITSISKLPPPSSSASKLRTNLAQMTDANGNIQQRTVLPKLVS

| Compound | test | conditions | measurement | result |
| --- | --- | --- | --- | --- |
| O=C(O)c1ccc2c(c1)nc(Nc1ccccc1Cl)c1ncncc12 | enzyme activity, inhibitor, radiometric | 1 µM | remaining activity | 60% |
| Cc1cc(NC(=O)c2cccc(S(F)(F)(F)(F)F)c2)cc(-n2ccn3nc(-c4cccnc4)cc23)c1 | cell-free assay, competition with immobilised ligand | 1 µM | remaining binding | 100% |
| Cn1cncc1C1=CN(c2ncnc3[nH]cnc23)CCS1 | enzyme activity, inhibitor, radiometric | 50 nM | inhibition | 20.6% |
| O=C1NC(=O)c2cc(Nc3ccc(F)cc3)c(Nc3ccc(F)cc3)cc21 | cell-free assay | 0.5 µM | remaining signal | 89.1% |
| CN(C)CC#Cc1ccc(OCCCc2sc(N3CCc4cccc(C(=O)Nc5nc6ccccc6s5)c4C3)nc2C(=O)O)c(F)c1 | cell-free assay, competition with immobilised ligand | 1 µM | remaining binding | 100% |
| O=C(O)c1ccc2c(c1)nc(Nc1ccccc1)c1ncncc12 | enzyme activity, inhibitor, radiometric | 1 µM | remaining activity | 54% |
| CNC(=O)c1cc(Oc2ccc(NC(=O)Nc3ccc(Cl)c(C(F)(F)F)c3)cc2)ccn1 | enzyme activity, inhibitor | 0.3 µM | inhibition | -3% |
| Cc1c(C(=O)O)cc(-c2ccc(C3CCNCC3)cc2)c2ccc(-c3ccc(C(F)(F)F)cc3)cc12 | binding, competition with immobilised ligand | 1 µM | remaining binding | 100% |
| O=C(O)c1ccc2c(c1)nc(NCc1ccccc1)c1ncncc12 | enzyme activity, inhibitor, radiometric | 1 µM | remaining activity | 37% |
| N#CCCc1ccc2c(c1)-c1[nH]c3ccc([N+](=O)[O-])cc3c1CC(=O)N2 | cell-free assay | 0.5 µM | remaining signal | 46.8% |
| O=C(O)c1ccc2c(c1)nc(Nc1cccc(F)c1)c1ccncc12 | enzyme activity, inhibitor, radiometric | 1 µM | remaining activity | 13% |
| Nc1ncnc2occ(-c3ccc(NC(=O)Nc4cc(C(F)(F)F)ccc4F)cc3)c12 | cell-free assay, inhibitor | 20 µM | remaining signal | 19% |
| CC/C(=N\NC(=O)NCc1cccc(O)c1)c1ccc(O)c(C)c1O | enzyme activity, inhibitor | 0.1 µM | inhibition | -0.2% |
| O=C(O)[C@H]1[C@H](Cn2nnc3ccccc3c2=O)CC[C@@H]1C(=O)c1ccc(OCCC2CCOCC2)cc1 | cell-free assay, competition with immobilised ligand | 1 µM | remaining binding | 93% |
| O=C(O)c1ccc2c(c1)nc(NCCc1cccc(F)c1)c1ncncc12 | enzyme activity, inhibitor, radiometric | 1 µM | remaining activity | 52% |
| Cc1ccc(Nc2nccc(N(C)c3ccc4c(C)n(C)nc4c3)n2)cc1S(N)(=O)=O | enzyme activity, inhibitor | 10 µM | inhibition | -3% |
| COc1ccc(COc2ccc(Cc3cnc(N)nc3N)cc2OC)cc1 | cell-free assay | 0.5 µM | remaining signal | 105% |
| Cc1ccc(NC(=O)c2ccc(C)c(C(F)(F)F)c2)cc1C#Cc1nn(C2CCC(O)CC2)c2ncnc(N)c12 (stereo not shown) | cell-free assay | 10 µM | remaining signal | 107% |
| CCN(CC)CCNC(=O)c1c(C)[nH]c(/C=C2\C(=O)Nc3ccc(F)cc32)c1C | enzyme activity, inhibitor | 10 µM | inhibition | 36% |
| CNCc1ccccc1-c1csc([C@H](C)Nc2nc(C)nc3cc(OC)c(OC)cc23)c1 | cell-free assay, competition with immobilised ligand | 1 µM | remaining binding | 96% |
| O=C(O)c1ccc2c(c1)nc(Nc1cccc(F)c1)c1ncncc12 | enzyme activity, inhibitor, radiometric | 1 µM | remaining activity | 33% |
| Cc1cc(C)c(-n2ccn3nc(-c4cccnc4)cc23)cc1NC(=O)c1cc(C#N)cc(S(F)(F)(F)(F)F)c1 | cell-free assay, competition with immobilised ligand | 0.1 µM | remaining binding | 82.5% |
| O=C(O)c1ccc2c(c1)nc(NCc1ccccc1)c1ccncc12 | enzyme activity, inhibitor, radiometric | 1 µM | remaining activity | 27% |
| FC(F)(F)Oc1cccc(-c2cnc3ccc(-c4ccncc4)nn23)c1 | enzyme activity, inhibitor, radiometric | 1 µM | activity vs control | 52% |
| NS(=O)(=O)c1cc(NC(=O)C2(c3ccccc3Cl)CC2)ccc1Oc1cccc(Cl)c1 | cell-free assay, competition with immobilised ligand | 1 µM | remaining binding | 81% |
| COc1cc(/C=C/C(=O)CC(=O)/C=C/c2ccc(O)c(OC)c2)ccc1O | enzyme activity, inhibitor | 1 µM | activity vs control | 5% |
| O=C(Nc1cccnn1)N1CC(C/C=C/c2cncc(Oc3ccc(C(F)(F)F)cn3)n2)C1 | cell-free assay, competition with immobilised ligand | 1 µM | remaining binding | 81% |
| COc1cccc(Nc2nc3cc(C(=O)O)ccc3c3cnccc23)c1 | enzyme activity, inhibitor, radiometric | 1 µM | remaining activity | 14% |
